Molecules are shown by their SMILES.

Data on 5 compounds can be found in ChEMBL document CHEMBL1143769, “Ezetimibe analogs with a reorganized azetidinone ring: Design, synthesis, and evaluation of cholesterol absorption inhibitions” (2007).

In assay [1] the test system is Rattus norvegicus. Description: Decrease in total cholesterol levels in high-cholesterol diet fed Wistar rat at 4 mg/kg/day. It is filed as functional. Set-up: scale not given: the % may be the effect or the level left. The essentials:
(§1)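 Rats fed a high-cholesterol, high-fat diet; drug suspended in 0.5% sodium carboxymethyl cellulose (40 mg/100 ml) and given intragastrically at 4 mg/kg/day. After a 16 h fast, tail blood was collected and serum total cholesterol and LDL-cholesterol measured. 8–18 rats per group; percent change calculated against high-cholesterol-diet animals.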

For assay [2], the system named is Rattus norvegicus. Description: Decrease in LDL-cholesterol levels in high-cholesterol diet fed Wistar rat at 4 mg/kg/day. It is filed as functional. Set-up: scale not given: the % may be the effect or the level left. The essentials:
as §1

As for `O=C1[C@H](CC[C@H](O)c2ccc(F)cc2)[C@@H](c2ccc(O)cc2)N1c1ccc(F)cc1` [EZETIMIBE], the Activity with Rattus norvegicus [1] was -51%; in the assay with Rattus norvegicus [2], -47%.

Take `O=C1[C@H](c2ccc(F)cc2)[C@@H](c2ccc(O)cc2)N1CC[C@@H](O)c1ccc(F)cc1`: the Activity in the assay on Rattus norvegicus [1] is listed as -17%; in the assay on Rattus norvegicus [2], -5%.

Consider `O=C1[C@@H](c2ccc(F)cc2)[C@H](c2ccc(O)cc2)N1CC[C@@H](O)c1ccc(F)cc1`, for which the Activity in the assay with Rattus norvegicus [1] is listed as -18%; in the assay with Rattus norvegicus [2] it was -35%.

On to `O=C1[C@H](c2ccc(F)cc2)[C@@H](c2ccc(O)cc2)N1CC[C@H](O)c1ccc(F)cc1`, for which the figures for the Activity with Rattus norvegicus [1] and with Rattus norvegicus [2] were -26% and -22%, respectively.

`O=C1[C@@H](c2ccc(F)cc2)[C@H](c2ccc(O)cc2)N1CC[C@H](O)c1ccc(F)cc1`: the Activity was -25% in the assay with Rattus norvegicus [1] and -29% with Rattus norvegicus [2].
